Data set [1] in a line: distribution of danofloxacin and tulathromycin in plasma, ISF and PELF by age. The format is in vivo, calves. The conditions noted are these: non‐linear mixed effect modeling.
The test system of data set [2] is healthy purpose-bred cats. The conditions noted are these: in vivo.
Data set [3] deals with healthy beagle dogs. The conditions noted are these: oral administration, ref previous studies performed by these authors; cited from earlier work.
Data set [4] relates to New Zealand rabbits with dilated cardiomyopathy induced by doxorubicin. In words: Doxorubicin-induced dilated cardiomyopathy in New Zealand rabbits. The format is in vivo, rabbit.
Data set [5] deals with thyroid TT4 response. As to the kind of experiment: TSH stimulation test, serum TT4. The format is in vivo, dog. The conditions noted are these: 6 dogs, oral hydrocortisone for 90 days.
Data set [6] concerns diabetic cats. As to the kind of experiment: One-year randomized trial of insulin types in diabetic cats. The format is in vivo, cat. The conditions noted are these: BID insulin, glargine=24, PZIR=22.
Data set [7] is described as follows: crossover study of IV dipyrone to control fever. The format is in vivo, horses. The conditions noted are these: single 30 mg/kg IV, 6 hours post administration, versus placebo.
The subject of data set [8] is dogs with MUE. In words: Retrospective survival of dogs with MUE given cytarabine CRI. It is filed as in vivo, dog. The conditions noted are these: 22 dogs, at least 1 CRI treatment; range 61 – 1312.
For data set [9], the system named is canine, human, and murine glioma cell lines. In words: In vitro sensitivity of glioma cell lines. The format is cell-based. The conditions noted are these: monotherapy, biologically relevant exposures. The procedure, abridged: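 Murine, canine and human glioma cell lines were tested for in vitro sensitivity to the test compound and to radiation, each given as monotherapy. PC-3 expression in the same lines was also evaluated.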

In data set [10] the test system is dogs with spontaneously-arising glioma and meningioma. The format is in vivo, dog. The conditions noted are these: six dogs. The procedure, abridged: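 Dogs with spontaneously arising glioma or meningioma received the oral test compound together with conventional therapies. Tolerability was assessed, with serial clinical and MRI outcome assessments.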
Data set [11] has as its system dogs with EPI. As to the kind of experiment: Oral cobalamin supplementation in dogs with EPI, serum cobalamin. It is filed as in vivo, dog. The conditions noted are these: daily cyanocobalamin tablets, 28–199 days; 10 dogs; at inclusion 204. The procedure, abridged:
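Dogs entered with EPI diagnosed by subnormal serum cTLI (reference 5–35 μg/L) and an initial serum cobalamin of 350 ng/L or less (reference 234–811 ng/L). All received daily oral cyanocobalamin tablets at 1 mg/tablet.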

The subject of data set [12] is equine neutrophils. In words: neutrophil respiratory burst, luminol chemoluminescence, opsonized zymosan. The format is cell-based, horses. The conditions noted are these: TX 0.5 to 20 μM; dose dependent.
Setting [13] is: 2 mg/kg every 12 hours for 30 days.

A value given as a limit tells only on which side of the number the result lay.

In the case of `CN1C[C@@H]2C[C@H]1CN2c1cc2c(cc1F)c(=O)c(C(=O)O)cn2C1CC1` [danofloxacin], the “age as covariate in plasma concentration differences” value in data set [1] is recorded as “not for danofloxacin treated calves”.
Turning to `Cc1cccc([C@H](C)c2cnc[nH]2)c1C` [dexmedetomidine], the “cats with successful emesis” value in data set [2] is given as 58%.
In the case of `O=C(N/N=C/c1cccs1)c1ccc2c(c1)OCO2` [LASSBio 294], the “increase of shortening fraction” value in data set [3] is 19.1%. Also, in data set [4] (setting [13]), the “E'/A' ratio” value is under 1 and the E/A ratio is listed as under 1. The “increase of FS” value in data set [4] (2 mg/kg every 12 hours, n = 7, second week) amounted to 35%.
Turning to `C[C@]12CCC(=O)C=C1CC[C@@H]1[C@@H]2[C@@H](O)C[C@@]2(C)[C@H]1CC[C@]2(O)C(=O)CO` [hydrocortisone], the “mean basal serum TT4 concentration” value in data set [5] is 0.32 µg/dL.
“PZIR: human-recombinant protamine zinc insulin”: the cats achieving remission in [6] is on record as 23%.
With `Cc1c(N(C)CS(=O)(=O)O)c(=O)n(-c2ccccc2)n1C` [dipyrone, Dipyrone], in data set [7], the control of fever result is recorded as “effectively controlled fever”.
As to `Nc1ccn([C@@H]2O[C@H](CO)[C@@H](O)[C@@H]2O)c(=O)n1` [cytarabine], the “Survival, median” value in [8] worked out at 258.5 days.
`C=CCc1cccc(/C=N/NC(=O)CN2CCN(Cc3ccccc3)CC2)c1O` [PAC‐1]: in data set [9], the “in vitro sensitivity of glioma cell lines” value was “show in vitro sensitivity”. The partial responses in data set [10] is listed as 3 dogs.
Turning to cyanocobalamin [CBL], the “median serum CBL concentration after supplementation” value in data set [11] was 1,113 ng/L.
As for `CC/C(=C(\c1ccccc1)c1ccc(OCCN(C)C)cc1)c1ccccc1` [TX, Tamoxifen], in data set [12], the “neutrophil respiratory burst induced by opsonized zymosan” value is listed as “inhibits neutrophil respiratory burst”.
